“And” between values parts separate entries of the source, which are not always exact repeats. Equal entries are not always repeated. Marks after values point to notes of the source that are not given here.
Assays:
[1] = test system: SW620 cells; assay: Clonogenic survival assay, SW620; assay type: cell-based, human; settings: for Enhancement factor: 1 μM KU59403
Method in brief: (§1)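 Clonogenic assay in RPMI 1640 + 10% FBS, 37°C, 5% CO2, <30 passages; HCT116-N7 stably expresses HPV16 E6. Exponentially growing cells had 16 h exposure to cytotoxic (etoposide, doxorubicin or camptothecin; etoposide 1 μM for the bar data) ± test compound 1 μM in 0.5% DMSO, then were seeded for colonies. Survival was normalised to DMSO or inhibitor-alone control. Enhancement factor = survival cytotoxic alone ÷ survival combination, per experiment; 3 independent experiments.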

[2] = test system: LoVo cells; assay: Clonogenic survival assay, LoVo; assay type: cell-based, human; settings: for % Survival Cytotoxic alone / Enhancement factor / % Survival Cytotoxic + KU59403: LoVo; for Enhancement factor: 1 μM KU59403
Method in brief: as §1

[3] = Body weight; assay type: in vivo, mice; settings: for Maximum body weight loss: SW620 xenograft studies
[4] = test system: ATM activity in MDA-MB231 cells; assay: Inhibition of IR-induced ATM activity, MDA-MB231; assay type: cell-based, human; settings: 1 μM
[5] = Plasma and tissue concentrations in Balb/C mice; assay type: in vivo; settings: 25 mg/kg i.v., female Balb/C mice, at 4 hr
Method in brief: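 Female Balb/C mice (non-tumour-bearing) received 25 mg/kg i.v. (10 ml/kg) in equimolar phosphoric acid/saline, pH 4. At time points to 4 h, mice were bled by terminal cardiac puncture. Plasma was stored at −20 °C; brain, liver, spleen and lung were snap frozen and homogenised in PBS (1:3 w/v). Samples underwent HPLC against a plasma standard curve (0.05-10 μg/ml); tissue was quantified by method of addition. n = 3 mice per time point.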

[6] = test system: MDA-MB-231 cells; assay: Clonogenic survival assay, MDA-MB-231; assay type: cell-based, human; settings: MDA-MB-231, etoposide 1 μM + KU59403 1 μM (Figure 1D)
Method in brief: as §1

[7] = test system: human tumour cell lines; assay: Concentration needed for in vitro chemo- and radio-sensitisation; assay type: cell-based
[8] = test system: HCT116-N7 cells; assay: Clonogenic survival assay, HCT116-N7; assay type: cell-based, human; settings: HCT116-N7, etoposide 1 μM + KU59403 1 μM (Figure 1D)
Method in brief: as §1

[9] = test system: SW620 xenografts; assay: Anti-tumour efficacy, SW620 xenografts; assay type: in vivo, mice
[10] = test system: HCT116-N7 xenografts; assay: Anti-tumour efficacy, HCT116-N7 xenografts; assay type: in vivo, mice
[11] = target: ATM activity in HCT116 cells (Homo sapiens, UniProt Q13315); assay: Inhibition of IR-induced ATM activity, HCT116; assay type: cell-based; settings: 1 μM
[12] = Plasma and tumour concentrations in SW620 tumour-bearing nude mice; assay type: in vivo
Method in brief: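 Female CD-1 nude mice carried SW620 s.c. flank xenografts (1×10^7 cells) of ~650 mm³. Test compound was given at 50 mg/kg i.p. in equimolar phosphoric acid/saline, pH 4. The comparator ATM inhibitor was given at 10 mg/kg i.p. in phosphoric acid, 5% DMSO, 10% encapsin, pH 4. Dosing volume was 10 ml/kg. Plasma and tumour were sampled at 1 and 4 h and analysed by HPLC; the tumour detection limit was 0.5 μM.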

[13] = target: ATM activity in SW620 cells (Homo sapiens, UniProt Q13315); assay: Inhibition of cellular ATM activity, SW620; assay type: cell-based; settings: 1 μM
[14] = test system: HCT116 cells; assay: Clonogenic survival assay, HCT116; assay type: cell-based, human; settings: HCT116, etoposide 1 μM + KU59403 1 μM (Figure 1D)
Method in brief: as §1

[15] = target: ATM (Homo sapiens, UniProt Q13315); assay: Enzyme inhibition, purified ATM; assay type: biochemical
Method in brief: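 Enzymes were isolated from HeLa cells: ATM plus DNA-PK, PI3K, ATR, PI4K and mTOR. Activity was measured across increasing test compound concentrations. IC50 was calculated from sigmoid plots of inhibitor concentration versus activity. Values are the mean of five independent experiments.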

[16] = test system: human tumour cell lines; settings: cited from earlier work
[17] = KU59403 12.5 mg/kg 2× daily ×5 alone
[18] = KU59403 25 mg/kg daily ×5 alone
[19] = etopophos + KU59403 6 mg/kg 2× daily ×5
[20] = etopophos + KU59403 12.5 mg/kg 1× daily ×5 5 hr post
[21] = etopophos + KU59403 12.5 mg/kg 1× daily ×5 concurrent
[22] = etopophos + KU59403 12.5 mg/kg 2× daily ×5
[23] = etopophos + KU59403 25 mg/kg 2× daily ×5
[24] = irinotecan + KU59403 25 mg/kg daily ×5
[25] = etopophos 11.35 mg/kg i.p. daily ×5 + KU59403 25 mg/kg i.p. twice daily for 5 days
[26] = etopophos (equivalent to 10 mg/kg etoposide) daily ×5 alone

Sequence of ATM (Q13315 whole entry): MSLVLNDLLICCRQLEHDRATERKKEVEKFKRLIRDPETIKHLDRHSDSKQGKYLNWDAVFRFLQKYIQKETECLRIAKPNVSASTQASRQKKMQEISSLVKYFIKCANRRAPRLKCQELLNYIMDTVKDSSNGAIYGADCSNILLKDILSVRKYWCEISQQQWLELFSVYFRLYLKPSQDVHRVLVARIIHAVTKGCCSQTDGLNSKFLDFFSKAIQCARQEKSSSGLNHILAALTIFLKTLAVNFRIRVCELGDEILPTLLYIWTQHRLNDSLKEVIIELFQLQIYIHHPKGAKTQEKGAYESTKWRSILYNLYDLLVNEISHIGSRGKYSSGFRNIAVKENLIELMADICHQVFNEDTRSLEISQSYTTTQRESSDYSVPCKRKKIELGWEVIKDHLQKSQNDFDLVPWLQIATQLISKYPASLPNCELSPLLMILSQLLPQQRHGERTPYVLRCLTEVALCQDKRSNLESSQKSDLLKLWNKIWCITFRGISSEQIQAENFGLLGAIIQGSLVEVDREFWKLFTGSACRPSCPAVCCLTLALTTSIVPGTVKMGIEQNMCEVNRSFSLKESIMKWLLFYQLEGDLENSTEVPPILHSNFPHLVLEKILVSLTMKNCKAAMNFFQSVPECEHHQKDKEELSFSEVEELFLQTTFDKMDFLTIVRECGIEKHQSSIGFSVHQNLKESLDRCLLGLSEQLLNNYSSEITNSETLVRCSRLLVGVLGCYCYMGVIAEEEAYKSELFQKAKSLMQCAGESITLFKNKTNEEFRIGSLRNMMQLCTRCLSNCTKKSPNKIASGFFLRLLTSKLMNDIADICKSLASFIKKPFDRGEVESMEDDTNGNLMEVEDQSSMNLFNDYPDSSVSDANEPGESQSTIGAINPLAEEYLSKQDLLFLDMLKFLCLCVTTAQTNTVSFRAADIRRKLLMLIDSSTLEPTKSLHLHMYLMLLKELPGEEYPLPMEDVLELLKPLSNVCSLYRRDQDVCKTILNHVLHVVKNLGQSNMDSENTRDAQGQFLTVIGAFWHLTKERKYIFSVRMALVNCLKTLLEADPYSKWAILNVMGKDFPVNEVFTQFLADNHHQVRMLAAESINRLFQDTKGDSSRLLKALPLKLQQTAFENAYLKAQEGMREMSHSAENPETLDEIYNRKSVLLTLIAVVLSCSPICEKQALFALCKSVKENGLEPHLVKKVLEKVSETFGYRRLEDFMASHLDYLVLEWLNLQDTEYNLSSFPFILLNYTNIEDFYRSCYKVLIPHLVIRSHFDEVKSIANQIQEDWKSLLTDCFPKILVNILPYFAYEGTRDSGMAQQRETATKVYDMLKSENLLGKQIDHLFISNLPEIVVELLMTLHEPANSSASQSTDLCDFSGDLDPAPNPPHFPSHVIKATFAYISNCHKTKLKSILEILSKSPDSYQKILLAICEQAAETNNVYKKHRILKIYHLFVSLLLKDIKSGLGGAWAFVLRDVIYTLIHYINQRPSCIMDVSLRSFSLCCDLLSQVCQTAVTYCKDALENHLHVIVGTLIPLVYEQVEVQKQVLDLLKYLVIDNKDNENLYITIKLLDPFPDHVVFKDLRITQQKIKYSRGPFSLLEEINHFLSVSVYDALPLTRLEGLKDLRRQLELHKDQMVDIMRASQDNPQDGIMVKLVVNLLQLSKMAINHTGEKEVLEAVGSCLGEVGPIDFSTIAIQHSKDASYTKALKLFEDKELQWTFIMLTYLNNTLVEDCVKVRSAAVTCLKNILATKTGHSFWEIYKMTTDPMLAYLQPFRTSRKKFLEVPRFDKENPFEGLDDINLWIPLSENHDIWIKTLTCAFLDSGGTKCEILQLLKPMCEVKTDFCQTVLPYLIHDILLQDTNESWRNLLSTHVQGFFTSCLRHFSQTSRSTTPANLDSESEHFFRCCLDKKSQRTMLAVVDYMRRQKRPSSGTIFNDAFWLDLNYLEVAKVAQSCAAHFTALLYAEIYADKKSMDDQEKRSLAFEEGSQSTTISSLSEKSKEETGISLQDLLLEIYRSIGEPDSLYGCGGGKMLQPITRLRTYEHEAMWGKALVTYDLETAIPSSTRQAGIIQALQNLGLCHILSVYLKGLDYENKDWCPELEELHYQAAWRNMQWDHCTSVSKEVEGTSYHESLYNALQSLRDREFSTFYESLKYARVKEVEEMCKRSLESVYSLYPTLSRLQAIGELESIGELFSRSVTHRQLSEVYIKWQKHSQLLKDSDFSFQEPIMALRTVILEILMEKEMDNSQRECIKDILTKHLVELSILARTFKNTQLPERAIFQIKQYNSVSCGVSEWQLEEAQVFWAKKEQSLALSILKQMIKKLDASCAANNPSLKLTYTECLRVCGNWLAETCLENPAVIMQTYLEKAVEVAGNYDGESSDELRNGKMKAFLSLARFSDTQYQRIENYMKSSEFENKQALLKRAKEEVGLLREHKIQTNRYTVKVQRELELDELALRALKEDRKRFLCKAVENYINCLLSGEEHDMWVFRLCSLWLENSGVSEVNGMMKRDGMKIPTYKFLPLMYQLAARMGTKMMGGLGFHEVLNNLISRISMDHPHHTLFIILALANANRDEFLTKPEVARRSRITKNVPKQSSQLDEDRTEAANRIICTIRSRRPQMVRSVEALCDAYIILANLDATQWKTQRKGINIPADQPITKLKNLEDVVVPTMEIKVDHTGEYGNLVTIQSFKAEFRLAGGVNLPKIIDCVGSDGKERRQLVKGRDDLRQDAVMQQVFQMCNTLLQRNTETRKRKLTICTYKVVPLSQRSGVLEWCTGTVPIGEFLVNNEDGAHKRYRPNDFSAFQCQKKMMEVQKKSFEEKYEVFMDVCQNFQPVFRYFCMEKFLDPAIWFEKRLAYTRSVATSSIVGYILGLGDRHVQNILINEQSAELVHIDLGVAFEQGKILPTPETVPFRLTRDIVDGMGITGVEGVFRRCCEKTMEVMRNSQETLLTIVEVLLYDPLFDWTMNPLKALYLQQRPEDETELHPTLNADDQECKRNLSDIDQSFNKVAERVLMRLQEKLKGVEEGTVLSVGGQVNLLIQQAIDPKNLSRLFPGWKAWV
Sequence of ATM activity in SW620 cells (Q13315 whole entry): as above
Sequence of ATM activity in HCT116 cells (Q13315 whole entry): as above

## CC[C@@]1(O)C(=O)OCc2c1cc1n(c2=O)Cc2cc3ccccc3nc2-1 [Camptothecin, camptothecin, reference compound]
[1]; SW620, cytotoxic 10 nM, 16 hr
  % Survival Cytotoxic alone: 2.4 ± 0.2%
[2]; cytotoxic 10 nM, 16 hr
  % Survival Cytotoxic alone: 33 ± 7.9%

## COc1cccc2c1C(=O)c1c(O)c3c(c(O)c1C2=O)C[C@@](O)(C(=O)CO)C[C@@H]3O[C@H]1C[C@H](N)[C@H](O)[C@H](C)O1 [Doxorubicin, doxorubicin, reference compound]
[1]; SW620, cytotoxic 10 nM, 16 hr
  % Survival Cytotoxic alone: 50 ± 9%
[1]; SW620, cytotoxic 100 nM, 16 hr
  % Survival Cytotoxic alone: 0.02 ± 0.01%
[2]; cytotoxic 10 nM, 16 hr
  % Survival Cytotoxic alone: 47 ± 3.1%
[2]; cytotoxic 100 nM, 16 hr
  % Survival Cytotoxic alone: 2.1 ± 0.5%

## COc1cc([C@@H]2c3cc4c(cc3[C@@H](O[C@@H]3O[C@@H]5CO[C@@H](C)O[C@H]5[C@H](O)[C@H]3O)[C@H]3COC(=O)[C@H]23)OCO4)cc(OC)c1O [Etoposide, etoposide, reference compound]
[1]; SW620, cytotoxic 100 nM, 16 hr
  % Survival Cytotoxic alone: 89 ± 8.3%
[1]; SW620, cytotoxic 1 μM, 16 hr
  % Survival Cytotoxic alone: 3.8 ± 1.1%
[2]; cytotoxic 100 nM, 16 hr
  % Survival Cytotoxic alone: 58 ± 8.3%
[2]; cytotoxic 1 μM, 16 hr
  % Survival Cytotoxic alone: 3.9 ± 0.8%

## CN1CCN(CCC(=O)Nc2ccc3c(c2)Sc2cccc(-c4cc(=O)cc(N5CCOCC5)o4)c2S3)CC1 [KU59403]
[3]; [17]
  Nadir % Starting Body weight: 100%
[3]; [18]
  Nadir % Starting Body weight: 99.7%
[3]; combination of KU59403 and etopophos
  Maximum body weight loss: 7%
[3]; [19]
  Nadir % Starting Body weight: 96.9%
[3]; [20]
  Nadir % Starting Body weight: 94.3%
[3]; [21]
  Nadir % Starting Body weight: 96.5%
[3]; [22]
  Nadir % Starting Body weight: 94.9%
[3]; [23]
  Nadir % Starting Body weight: 93.3%
[3]; given as a single agent
  Maximum body weight loss: < 2%
[3]; [24]
  Nadir % Starting Body weight: 100%
[4]
  Inhibition of IR-induced ATM activity: approximately 50%
[5]
  Plasma concentration: less than 0.1 μM
[6]
  Enhancement of etoposide cytotoxicity: 3.8 ± 1.8 fold
[1]; SW620, camptothecin 10 nM + 1 μM KU59403, 16 hr
  % Survival Cytotoxic + KU59403: 0.71 ± 0.35 %
[1]; SW620, camptothecin 10 nM
  Enhancement factor: 4 and 4.3 ± 2.8
[1]; SW620, doxorubicin 10 nM + 1 μM KU59403, 16 hr
  % Survival Cytotoxic + KU59403: 17 ± 0.2 %
[1]; SW620, doxorubicin 10 nM
  Enhancement factor: 2.9 ± 0.6
[1]; SW620, doxorubicin 100 nM + 1 μM KU59403, 16 hr
  % Survival Cytotoxic + KU59403: 0.01 ± .001%
[1]; SW620, doxorubicin 100 nM
  Enhancement factor: 1.8 ± 0.7
[1]; SW620, etoposide 100 nM + 1 μM KU59403, 16 hr
  % Survival Cytotoxic + KU59403: 35 ± 12 %
[1]; SW620, etoposide 100 nM
  Enhancement factor: 2.9 ± 1.5
[1]; SW620, etoposide 1 μM + 1 μM KU59403, 16 hr
  % Survival Cytotoxic + KU59403: 0.41 ± 0.23 %
[1]; SW620, etoposide 1 μM + KU59403 1 μM (Figure 1D)
  Enhancement of etoposide cytotoxicity: 11.9 ± 4.7 fold and 12 fold
[1]; SW620, etoposide 1 μM
  Enhancement factor: 12 ± 7
[1]; SW620 cells, KU59403 1 μM alone, 16 hr
  % survival, inhibitor alone: 91± 6%
[7]
  Concentration at which an effective chemo-sensitiser: 1 µM
[8]
  Enhancement of etoposide cytotoxicity: 3.8 ± 2.5 fold
[9]; [17]
  Delay: 0.5 days
  Time to RTV4: 7 days
[9]; [18]
  Delay: 5.5 days
  Time to RTV4: 12 days
[9]; KU59403 25 mg/kg twice daily, SW620 xenografts
  Increase in etopophos-induced tumour growth delay: 3 fold
[9]; [19]
  Delay: 5.5 days
  Enhancement (%): 38%
  Time to RTV4: 12 days
[9]; [20]
  Delay: 3.5 days
  Time to RTV4: 10 days
[9]; [21]
  Delay: 10 days
  Enhancement (%): 150%
  Time to RTV4: 16.5 days
[9]; [22]
  Delay: 8.5 days
  Enhancement (%): 113 ^§ %
  Time to RTV4: 15 days
[9]; [23]
  Delay: 11.5 days
  Time to RTV4: 18 days
[9]; etopophos + KU59403 25 mg/kg 2× daily ×5, 25 mg/kg
  Enhancement (%): 190 ^* %
[9]; [24]
  Delay: 19.5 days
  Time to RTV4: 26 days
[9]; irinotecan + KU59403 25 mg/kg daily ×5, 25 mg/kg
  Enhancement (%): 144% and 144 ^* %
[10]; KU59403 25 mg/kg twice daily, HCT116-N7 xenografts
  Increase in etopophos-induced tumour growth delay: 3 fold
[10]; [25]
  Enhancement of etopophos activity: 300%
  Etopophos-induced tumour growth delay: 8.5 days
[11]
  Inhibition of IR-induced ATM activity: > 50%
[12]; 50 mg/kg i.p., SW620-bearing nude mice
  Time plasma concentration maintained: at least 4 hours
[12]; 50 mg/kg i.p., SW620 xenograft, 4 hour time point
  Tumour concentration: 1.9 µM
[12]; single dose 50 mg/kg i.p., SW620-bearing nude mice, 1 and 4 hours
  Plasma concentration: 5 µM
[13]
  Inhibition of ATM activity: > 50%
[2]; LoVo cells, KU59403 1 μM alone, 16 hr
  % survival, inhibitor alone: 88± 7%
[2]; camptothecin 10 nM
  Enhancement factor: 7 and 6.9 ± 3.8
[2]; doxorubicin 10 nM + 1 μM KU59403, 16 hr
  % Survival Cytotoxic + KU59403: 16 ± 6.9 %
[2]; doxorubicin 10 nM
  Enhancement factor: 3.2 ± 1
[2]; doxorubicin 100 nM + 1 μM KU59403, 16 hr
  % Survival Cytotoxic + KU59403: 0.35 ± 0.04 %
[2]; doxorubicin 100 nM
  Enhancement factor: 6.1 ± 2.1
[2]; etoposide 100 nM + 1 μM KU59403, 16 hr
  % Survival Cytotoxic + KU59403: 18 ± 0.5 %
[2]; etoposide 100 nM
  Enhancement factor: 3.3 ± 0.4
[2]; etoposide 1 μM + 1 μM KU59403, 16 hr
  % Survival Cytotoxic + KU59403: 1.1 ± 0.2 %
[2]; etoposide 1 μM
  Enhancement factor: 3.8 ± 1.5
[14]
  Enhancement of etoposide cytotoxicity: 2.3 ± 1.6 fold
[15]
  Specificity for ATM over other members of the PI3K (PIKK) family tested: at least 1000 fold

## C[C@@H]1CN(CC(=O)Nc2ccc3c(c2)Cc2cccc(-c4cc(=O)cc(N5CCOCC5)o4)c2S3)C[C@H](C)O1 [KU-600019]
[16]
  Concentration needed to induce in vitro chemo- and radio-sensitisation: 3 µM

## COc1cc([C@@H]2c3cc4c(cc3[C@@H](O[C@@H]3O[C@@H]5CO[C@@H](C)O[C@H]5[C@H](O)[C@H]3O)[C@H]3COC(=O)[C@H]23)OCO4)cc(OC)c1OP(=O)(O)O [etopophos, Etoposide phosphate, reference compound]
[3]; [26]
  Nadir % Starting Body weight: 98.6%
[3]; given as a single agent
  Maximum body weight loss: < 2%
[9]; [26]
  Delay: 4 days
  Time to RTV4: 10.5 days
[10]; etopophos 11.35 mg/kg i.p. daily for 5 days alone
  Median time to RTV4: 5.5 days

— paper PMC3736091 (Molecular cancer therapeutics, 2013)
